Source: paper PMC10499415 (Clinical and Translational Science, 2023)
Where two headings read alike, the source gives them in different places.

How the values were obtained:
[1] = Phase I hepatic impairment study: safety and tolerability; assay type: in vivo, human
Method in brief: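 Adults with chronic, stable hepatic impairment graded by Child-Pugh score (mild 5–6, moderate 7–9, severe 10–15), plus healthy controls matched on age, BMI and sex. All received a single oral 20 mg dose of test compound with ~240 mL water after an overnight fast of ≥10 h. Inpatient from day −1 to day 4, with repeated clinical and laboratory safety evaluations through day 4. AEs were queried by contact ~14 days post-dose.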

[2] = parameters: unit not given beside the values; conditions: subjects who received futibatinib alone; cited from earlier work
[3] = parameters: AUC0–t / AUC0–inf: unit not given beside the values; conditions: cited from earlier work
[4] = system: cytochrome P450 (CYP450); conditions: in vitro; cited from earlier work
[5] = for AUC0–24 GMR (90% CI) / AUC0–inf GMR (90% CI) / C max GMR (90% CI): GMR = 100 × (test/reference); for increase in AUC0–inf compared with matched controls / increase in C max compared with matched controls: single oral 20 mg
[6] = cited from earlier work
[7] = cited from earlier work; remark: listed apart in the source
[8] = healthy male adults; cited from earlier work
[9] = clinical; conditions: human, in vivo, po, 20 mg, T max
[10] = healthy subjects, fasted conditions
[11] = hepatic impairment groups vs overall healthy control group, range over groups
[12] = mild HI vs matched healthy control
[13] = mild HI vs overall healthy control cohort
[14] = moderate HI vs matched healthy control
[15] = moderate HI vs overall healthy control cohort
[16] = severe HI vs matched healthy control
[17] = severe HI vs overall healthy control cohort

## C=CC(=O)N1CC[C@H](n2nc(C#Cc3cc(OC)cc(OC)c3)c3c(N)ncnc32)C1 [futibatinib, Futibatinib]
[1]; all cohorts
  laboratory results: No unexpected findings or remarkable trends
  study discontinuations due to TEAEs: no study discontinuations
[1]; all cohorts, 38 participants
  total TEAEs reported (all grade 1): four
[1]; moderate hepatic impairment cohort
  participants reporting TEAEs: No participants
[1]; severe hepatic impairment cohort
  participants reporting TEAEs: No participants
[1]; single oral 20 mg, all groups
  tolerability: well‐tolerated
[2]
  AUC0–inf: 941
  AUC0–t: 934.0
[3]; fed conditions
  median T max: 4.0 h
[3]; fed versus fasted
  bioavailability lower under fed versus fasted conditions: 11.2%
[3]; [10]
  AUC0–inf: 625.7
  AUC0–t: 617.8
[4]
  contribution of CYP450–related metabolism to the overall metabolism: ~ 50%
[5]; across the hepatic impairment groups
  geometric mean C max greater than in corresponding matched healthy control group: 10%–43%
[5]; across the hepatic impairment groups, AUC0–24, AUC0–t, AUC0–inf
  geometric mean AUC greater than in corresponding matched healthy control group: 17%–21%
[5]; all groups
  mean percentage of AUC0–inf extrapolated: < 2%
[5]; [11]
  GMRs for AUC: 85.9% to 122.5%
  GMRs for C max: 113.5% to 117.9%
[5]; [12]
  AUC0–24 GMR (90% CI): 121.19 (74.27–197.74) %
  AUC0–inf GMR (90% CI): 120.79 (73.89–197.47) %
  C max GMR (90% CI): 142.53 (103.42–196.44) %
[5]; [13]
  AUC0–24 GMR (90% CI): 85.92 (54.94–134.38) %
  AUC0–inf GMR (90% CI): 85.66 (54.70–134.15) %
  C max GMR (90% CI): 113.52 (82.50–156.21) %
[5]; mild hepatic impairment
  increase in futibatinib exposure versus healthy matched controls: 21%–43%
  increase in AUC0–inf compared with matched controls: 21%
  increase in C max compared with matched controls: 43%
[5]; [14]
  AUC0–24 GMR (90% CI): 119.62 (54.08–264.61) %
  AUC0–inf GMR (90% CI): 119.61 (53.90–265.45) %
  C max GMR (90% CI): 114.85 (75.38–175.00) %
[5]; [15]
  AUC0–24 GMR (90% CI): 122.20 (64.51–231.48) %
  AUC0–inf GMR (90% CI): 122.49 (64.50–232.63) %
  C max GMR (90% CI): 117.90 (82.04–169.44) %
[5]; moderate hepatic impairment
  increase in futibatinib exposure versus healthy matched controls: 15%–20%
  increase in AUC0–inf compared with matched controls: 20%
  increase in C max compared with matched controls: 15%
[5]; [16]
  AUC0–24 GMR (90% CI): 116.91 (57.52–237.60) %
  AUC0–inf GMR (90% CI): 118.23 (57.79–241.87) %
  C max GMR (90% CI): 109.64 (66.62–180.44) %
[5]; [17]
  AUC0–24 GMR (90% CI): 117.62 (67.44–205.13) %
  AUC0–inf GMR (90% CI): 118.57 (67.46–208.38) %
  C max GMR (90% CI): 117.78 (87.42–158.68) %
[5]; severe hepatic impairment
  increase in AUC0–inf compared with matched controls: 18%
  increase in C max compared with matched controls: 10%
[5]; severe mild hepatic impairment (so in the source)
  increase in futibatinib exposure versus healthy matched controls: 10%–18%
[6]; after repeat once daily doses
  accumulation: no accumulation
[6]; patients with cancer and healthy subjects
  mean half‐life: ~ 3 h
[6]; up to 80 mg
  dose proportionality of exposure: Dose‐proportional exposure increases
[7]
  impact of futibatinib on the PKs of CYP3A substrates: no impact
[7]; co‐administered with itraconazole
  futibatinib exposure increase: 40%–50%
[7]; co‐administered with rifampin
  futibatinib exposure decrease: 50%–60%
[8]
  total amount of unchanged futibatinib in urine and feces: negligible
[9]
  Tmax: 1.75 h
